Data published in ChEMBL document CHEMBL1129293 (J Med Chem, 1996).

Experiments:
Rattus norvegicus = species: Rattus norvegicus; experiment: Evaluated for the maximum stimulation of adenylate cyclase in rat striatal tissue with respect to the maximum stimulation caused by dopamine; format: functional, Striatum
[1] = target: D(1A) dopamine receptor (Rattus norvegicus) (UniProt P18901); experiment: Affinity towards Dopamine receptor D1 was evaluated in rat striatal membrane using [3H]SCH-23,390 as radioligand; format: cell membranes; settings: Striatum
D(1A) dopamine receptor (Rattus norvegicus), sequence (P18901 whole entry): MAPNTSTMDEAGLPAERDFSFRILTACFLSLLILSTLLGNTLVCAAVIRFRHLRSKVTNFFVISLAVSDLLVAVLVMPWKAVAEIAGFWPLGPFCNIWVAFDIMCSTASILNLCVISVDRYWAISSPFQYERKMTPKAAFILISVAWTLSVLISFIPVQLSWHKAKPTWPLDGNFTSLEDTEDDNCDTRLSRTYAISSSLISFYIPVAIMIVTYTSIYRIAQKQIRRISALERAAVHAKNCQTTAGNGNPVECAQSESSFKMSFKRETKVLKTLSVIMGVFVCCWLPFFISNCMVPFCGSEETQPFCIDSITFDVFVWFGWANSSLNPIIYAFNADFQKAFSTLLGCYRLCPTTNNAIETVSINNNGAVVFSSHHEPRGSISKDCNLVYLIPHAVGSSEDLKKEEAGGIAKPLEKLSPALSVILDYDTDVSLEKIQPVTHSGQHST
Procedure, shortened: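 Male Sprague-Dawley rats, 200–400 g; striatum dissected from coronal slices, used fresh or held at -70 °C. Membranes homogenized and twice centrifuged at 27000g in ice-cold 50 mM HEPES, 4.0 mM MgCl2, pH 7.4, final ca. 2.0 mg wet weight/mL. Incubation with [3H]SCH23390 at 37 °C for 15 min; bound radioactivity by liquid scintillation; protein by Lowry.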

D(1A) dopamine receptor = D(1A) dopamine receptor (Rattus norvegicus, UniProt P18901); experiment: Effective concentration was determined for the adenylate cyclase activity in rat striatal tissue as a measure of Dopamine receptor D1 functional activity; format: tissue-based, Striatum
D(1A) dopamine receptor, sequence (P18901 whole entry): as above

[2] = target: D(2) dopamine receptor (Rattus norvegicus) (UniProt P61169); experiment: Affinity towards Dopamine receptor D2 was evaluated in rat striatal membrane using [3H]spiperone as radioligand; format: cell membranes; settings: Striatum
D(2) dopamine receptor (Rattus norvegicus), sequence (P61169 whole entry): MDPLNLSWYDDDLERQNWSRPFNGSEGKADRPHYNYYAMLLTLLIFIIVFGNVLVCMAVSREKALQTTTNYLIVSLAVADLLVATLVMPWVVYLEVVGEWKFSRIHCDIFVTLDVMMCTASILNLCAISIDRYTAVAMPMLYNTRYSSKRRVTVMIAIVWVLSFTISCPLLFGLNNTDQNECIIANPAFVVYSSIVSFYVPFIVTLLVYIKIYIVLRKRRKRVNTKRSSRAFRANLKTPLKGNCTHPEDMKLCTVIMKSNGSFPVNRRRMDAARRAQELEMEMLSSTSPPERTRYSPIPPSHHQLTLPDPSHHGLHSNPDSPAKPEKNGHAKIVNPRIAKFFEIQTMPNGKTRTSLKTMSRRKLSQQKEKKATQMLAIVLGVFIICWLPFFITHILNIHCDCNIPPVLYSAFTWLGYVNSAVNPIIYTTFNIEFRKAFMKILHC

Structure (SMILES): Oc1ccc([C@@H]2CNCc3sccc32)cc1O
- Stimulation (Rattus norvegicus): 120%
- K0.5 [1]: 61 nM
- EC50 (D(1A) dopamine receptor): 0.7 µM
- K0.5 [2]: 142 nM

Structure (SMILES): Oc1cc2c(cc1O)[C@@H]1c3ccccc3CN[C@@H]1CC2 (relative stereo)
- Stimulation (Rattus norvegicus): 17%
- K0.5 [1]: > 1000 nM
- K0.5 [2]: > 1000 nM

Structure (SMILES): Oc1ccc2c(c1O)CCC(NCc1ccccc1)C2 (configuration not stated)
- Stimulation (Rattus norvegicus): 38%
- K0.5 [1]: > 1000 nM
- EC50 (D(1A) dopamine receptor): > 1 µM
- K0.5 [2]: > 1000 nM

Structure (SMILES): CN1Cc2ccccc2[C@@H]2c3ccc(O)c(O)c3CC[C@H]21
- Stimulation (Rattus norvegicus): 22%
- K0.5 [1]: 477 nM
- EC50 (D(1A) dopamine receptor): > 10 µM
- K0.5 [2]: 61 nM

Structure (SMILES): NC[C@@H]1O[C@H](c2ccccc2)Cc2c1ccc(O)c2O
- Stimulation (Rattus norvegicus): 96%
- K0.5 [1]: 0.9 nM
- K0.5 [2]: 41 nM

Structure (SMILES): CCCN1CCC[C@@H]2Cc3n[nH]cc3C[C@H]21
- K0.5 [1]: > 10000 nM
- K0.5 [2]: 49 nM

Structure (SMILES): CCCN1Cc2ccccc2[C@@H]2c3cc(O)c(O)cc3CC[C@H]21
- Stimulation (Rattus norvegicus): 36%
- K0.5 [1]: 326 nM
- EC50 (D(1A) dopamine receptor): > 10 µM
- K0.5 [2]: 27 nM

Structure (SMILES): Oc1cc2c(cc1O)[C@H]1c3ccccc3CN[C@@H]1CC2 [DIHYDREXIDINE]
- Stimulation (Rattus norvegicus): 120%
- K0.5 [1]: 2.3 nM
- K0.5 [2]: 43.8 nM

Structure (SMILES): C=CCN1CCc2c(cc(O)c(O)c2Cl)[C@@H](c2ccccc2)C1
- Stimulation (Rattus norvegicus): 94%
- K0.5 [1]: 4 nM
- K0.5 [2]: 73 nM

Structure (SMILES): Oc1cc2c(cc1O)CC(NCc1ccccc1)CC2 (configuration not stated)
- Stimulation (Rattus norvegicus): 25%
- K0.5 [1]: > 1000 nM
- EC50 (D(1A) dopamine receptor): > 10 µM
- K0.5 [2]: 335 nM

Structure (SMILES): C=CCN1Cc2ccccc2[C@@H]2c3cc(O)c(O)cc3CC[C@H]21
- Stimulation (Rattus norvegicus): 32%
- K0.5 [1]: 328 nM
- EC50 (D(1A) dopamine receptor): > 10 µM
- K0.5 [2]: 182 nM

Structure (SMILES): NC[C@@H]1O[C@H](C23CC4CC(CC(C4)C2)C3)Cc2c1ccc(O)c2O
- Stimulation (Rattus norvegicus): 92%

Structure (SMILES): CN1CCc2cc(Cl)c(O)cc2[C@@H](c2ccccc2)C1
- K0.5 [2]: 600 nM

Structure (SMILES): NCCc1ccc(O)c(O)c1 [DOPAMINE]
- Stimulation (Rattus norvegicus): 100%
- K0.5 [1]: 267 nM
